# Activity calls are given as the source filed them. The calls are words filed in the database; no cut-off is given here.
# Experiments:
# Medulloblastoma cell [1] = assay: Antiproliferative activity in human medulloblastoma cell assessed as decrease in BrdU+ cells at 1 uM after 48 hrs by immunocytochemistry analysis relative to vehicle control; type: functional, cell-based
# How it was run: (§1)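 Cultured MB cells were exposed to inhibitor at 1 μM for 48 h, with DMSO as the vehicle control. Cells were pulsed with BrdU for 2 h, then immunostained for BrdU (proliferation) or p27/Kip1 (differentiation), with DAPI nuclear counterstain. Read-out was the percentage of positive cells.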
# Medulloblastoma cell [2] = assay: Induction of cell differentiation activity in human medulloblastoma cell assessed as increase in p27/Kip1+ cells at 1 uM after 48 hrs by immunocytochemistry analysis; type: functional, cell-based; how it was run: as §1
# Medulloblastoma cell [3] = assay: Upregulation in NeuroD1 protein expression in human medulloblastoma cell by Western blot analysis; type: functional, cell-based
# Medulloblastoma cell [4] = assay: Antiproliferative activity in Ptch1-deficient mouse medulloblastoma cell after 48 hrs by CCK-8 assay; type: functional, cell-based
# How it was run: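 MB cells from tumors of 30-week-old Ptch1+/− mice, dissociated by papain digestion and purified on a 35%/65% Percoll gradient. Cells were treated with a range of inhibitor concentrations for 48 h and viability was read by CCK8 assay. IC50 was taken as the concentration giving 50% inhibition of viability.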
# [5] = test system: Cerebellar granule neurone; assay: Antiproliferative activity in wild-type mouse SmoA1-expressing cerebellar granule neurone cells at P7 at 2 uM for 48h by immunocytochemistry analysis; type: functional, cell-based
# How it was run: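 Cerebellar granule neuron precursors from wild-type pups were infected with SmoA1-GFP lentivirus. 48 h after infection they were treated with inhibitor at 2 μM for 48 h, with DMSO as control. Proliferation was scored as the percentage of EdU+ cells among infected cells by immunostaining.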
# Medulloblastoma cell [6] = assay: Antitumor activity in human medulloblastoma cells xenografted in CB17/SCID mouse at 100 mg/kg po, administered once a day; type: functional, organism-based
# Medulloblastoma cell [7] = assay: Antitumor activity in human medulloblastoma cells xenografted in CB17/SCID mouse at 50 mg/kg po, administered once a day; type: functional, organism-based
# [8] = Toxicity in CB17/SCID mouse xenografted with human medulloblastoma cells asessed as body weight loss at 100 mg/kg po, administered once a day; type: organism-based; conditions: in vivo
# [9] = Toxicity in CB17/SCID mouse xenografted with human medulloblastoma cells asessed as body weight loss at 50 mg/kg po, administered once a day; type: organism-based; conditions: in vivo
# Medulloblastoma cell [10] = assay: Antitumor activity in human medulloblastoma cells xenografted in CB17/SCID mouse assessed as decrease in Ki67+ cells at 100 mg/kg po, administered once a day by immunocytochemistry analysis; type: functional, organism-based
# Medulloblastoma cell [11] = assay: Antitumor activity in human medulloblastoma cells xenografted in CB17/SCID mouse assessed as decrease in Ki67+ cells at 50 mg/kg po, administered once a day by immunocytochemistry analysis; type: functional, organism-based
# Medulloblastoma cell [12] = assay: Induction of cell differentiation activity in human medulloblastoma cells xenografted in CB17/SCID mouse assessed as increase in NeuN expression at 100 mg/kg po, administered once a day by immunocytochemistry analysis; type: functional, organism-based
# Medulloblastoma cell [13] = assay: Induction of cell differentiation activity in human medulloblastoma cells xenografted in CB17/SCID mouse assessed as increase in NeuN expression at 50 mg/kg po, administered once a day by immunocytochemistry analysis; type: functional, organism-based
# Medulloblastoma cell [14] = assay: Increase of apoptosis in human medulloblastoma cells xenografted in CB17/SCID mouse assessed as cleaved caspase-3 expression at 100 mg/kg po, administered once a day by immunocytochemistry analysis; type: functional, organism-based
# Medulloblastoma cell [15] = assay: Increase of apoptosis in human medulloblastoma cells xenografted in CB17/SCID mouse assessed as cleaved caspase-3 expression at 50 mg/kg po, administered once a day by immunocytochemistry analysis; type: functional, organism-based
# Medulloblastoma cell [16] = assay: Antitumor activity in human medulloblastoma cells xenografted in CB17/SCID mouse assessed as increase in NeuroD1 expression at 100 mg/kg po, administered once a day by Western blot analysis; type: functional, organism-based
# Mus musculus = assay: Antitumor activity in human medulloblastoma cells xenografted in CB17/SCID mouse assessed as increase in NeuroD1 expression at 50 mg/kg po, administered once a day by Western blot analysis; type: functional, organism-based
Compound,Activity (Medulloblastoma cell [1]),Activity (Medulloblastoma cell [2]),Activity (Medulloblastoma cell [3]),IC50 (Medulloblastoma cell [4]) [µM],Activity [5],Activity (Medulloblastoma cell [6]),Activity (Medulloblastoma cell [7]),Activity [8],Activity [9],Activity (Medulloblastoma cell [10]),Activity (Medulloblastoma cell [11]),Activity (Medulloblastoma cell [12]),Activity (Medulloblastoma cell [13]),Activity (Medulloblastoma cell [14]),Activity (Medulloblastoma cell [15]),Activity (Medulloblastoma cell [16]),Activity (Mus musculus)
CCCc1cc(C)[nH]c(=O)c1CNC(=O)c1cc(-c2ccc(N3CCN(C(C)C)CC3)nc2)cc2c1cnn2C(C)C,Active,Active,Active,2.08,Active,Active,Active,Non-Toxic,Non-Toxic,Active,Active,Active,Active,Active,Active,Active,Active
CC[C@H](C)n1cc(C)c2c(C(=O)NCc3c(C)cc(C)[nH]c3=O)cc(-c3ccc(N4CCNCC4)nc3)cc21 [GSK2816126],Active,Active,Active,4.64,Active,Active,Active,Non-Toxic,Non-Toxic,Active,Active,Active,Active,Active,Active,Active,Active
CCN(c1cc(-c2ccc(CN3CCOCC3)cc2)cc(C(=O)NCc2c(C)cc(C)[nH]c2=O)c1C)C1CCOCC1 [TAZEMETOSTAT],Active,Active,Active,8.74,Active,Active,Active,Non-Toxic,Non-Toxic,Active,Active,Active,Active,Active,Active,Active,Active

# From ChEMBL document CHEMBL5712092, “NeuroD1 Dictates Tumor Cell Differentiation in Medulloblastoma” (Cell Rep, 2020)
